Where two headings read alike, the source gives them in different places.
How the values were obtained:
[1] = format: in vivo; settings: human, plasma, po, 25 mg, t½, oral 25 mg solution, gMean (gCV%)
Outline: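 Healthy males, overnight fast (≥ 10 h), sitting; single oral 25 mg dose of [14C]-labelled/unlabelled mixture as 12.5 mL solution (2 mg/mL) with 240 mL water, planned 3.7 MBq; no food ≥ 4 h. Venous blood 5–8 mL per time point; plasma frozen ~−20 °C within 60 min. Cmax, AUC0–tz, AUC0–∞, tmax, t1/2 for parent, three metabolites and total radioactivity.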

[2] = Study 2: metabolite radioprofiling in plasma, urine and feces; format: in vivo, human
Outline: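 Single oral 25 mg [14C]-labelled solution to healthy males. Plasma (to 168 h), urine and daily feces profiled by HPLC radiochromatography with fractionation and solid scintillation counting. Identification by LC/MS with accurate mass, positive and negative ion CID MS/MS; tentative unless matched to an authentic standard. Peaks < 20 cpm height below quantitation limit.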

[3] = cited from earlier work
[4] = anticipated therapeutic dose range of 5–25 mg; cited from earlier work
[5] = test system: glycine transporter-1 (GlyT1); settings: rat; dose-dependent; cited from earlier work
[6] = Study 2: safety and tolerability; format: in vivo, human
Outline: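 Healthy males, sitting, given a single oral 25 mg dose of [14C]-labelled plus unlabelled drug as a solution after an overnight fast. Safety from physical examination (AEs), safety laboratory parameters, 12-lead ECG and vital signs (pulse rate, blood pressure). Investigators graded severity and drug relatedness.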

[7] = Study 1: safety and tolerability; format: in vivo, human
Outline: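 Healthy males given a single oral 25 mg tablet followed 4 h later by a 15-min IV [14C]-microtracer infusion. Medical surveillance for 24 h post-dose. AEs recorded continuously from screening to end-of-trial visit (Days 12–15). Assessment by physical examination, safety laboratory parameters, 12-lead ECG and vital signs (pulse rate, blood pressure).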

[8] = multiple oral doses of itraconazole; cited from earlier work
[9] = format: in vivo, human; settings: gMean dose-normalized maximum plasma concentration
Outline: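 Healthy males, overnight fast (≥ 10 h); single oral 25 mg film-coated tablet with water, fasted ≥ 4.5 h; at 4 h, 15-min IV infusion of 30 µg (3 µg [14C]-labelled, 0.011 MBq, plus 27 µg unlabelled). Plasma sampled −2 to 168 h (unlabelled) or 3–168 h (labelled), stored ~−20 °C. Unlabelled drug by validated LC/MS, labelled by AMS. Dose-normalized gMean ratio via mixed-effects ANOVA, two-sided 90% CI.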

[10] = test system: glycine transporter-1 (GlyT1); settings: human; dose-dependent; cited from earlier work
[11] = cited from earlier work; remark: listed apart in the source

C[C@@H](Oc1ccc(S(C)(=O)=O)cc1C(=O)N1C[C@@H]2C[C@]2(c2cc(C(F)(F)F)on2)C1)C(F)(F)F [BI 425809]
half-life [1]: ~50 h
% of Dose Administrated; % of the radioactive dose ([2]; Average, feces radioprofiling): < 1%
Plasma (%AUC0-168h), % [14C]; % of total plasma radioactivity ([2]; Average, plasma radioprofiling): 41.0%
% of total radioactivity in feces ([2]; feces radioprofiling): < 1%
Biopharmaceutics Classification System class [3]: Class II
permeability [3]: high
tolerability [4]: generally well tolerated
levels of glycine in cerebral spinal fluid (CSF) [5]: increased
Total with on-treatment adverse events, % ([6]; 6 subjects): 83.3%
AEs considered severe or drug related by the investigators ([6]; study 2): none
SAEs, AEs leading to discontinuation, AEs of special interest ([6]; study 2): No SAEs
tolerability ([6]; study 2, single 25 mg dose): generally well tolerated
participants reporting at least one treatment-emergent AE ([7]; of six participants): 50.0%
intensity of treatment-emergent AEs ([7]; study 1): mild intensity
serious AEs, AEs leading to discontinuation, AEs of special interest ([7]; study 1): no serious AEs reported
tolerability ([7]; study 1, oral 25 mg): generally well tolerated
gMean ratio of Cmax with co-administration of itraconazole [8]: 116.1%
Cmax,norm lower after oral administration versus IV dose [9]: approximately 80%
levels of glycine in cerebral spinal fluid (CSF) [10]: increased
adjusted gMean ratio for AUC0–tz, tablet fasted vs. oral solution fasted ([11]; 25 mg tablet vs 25 mg solution): 80.5%
adjusted gMean ratio for Cmax, tablet fasted vs. oral solution fasted ([11]; 25 mg tablet vs 25 mg solution): 50.0%
adjusted gMean ratio AUC0–tz, high-fat/high-calorie meal versus 10-h fasted ([11]; 25 mg tablet): 125.9%
adjusted gMean ratio Cmax, high-fat/high-calorie meal versus 10-h fasted ([11]; 25 mg tablet): 142.1%

From publication PMC8901509 (Clinical Drug Investigation, 2021)
